Experimental data as given in ChEMBL document CHEMBL1649091, “Flavonoids with an oligopolysulfated moiety: a new class of anticoagulant agents” (J Med Chem, 2011).
Calls of active or inactive are those of the source. The calls are words filed in the database; no cut-off is given here.

Legend:
[1] = test system: Mus musculus; experiment: Anticoagulant activity in mouse assessed as increase in activated partial prothrombin time at 150 umol/kg, ip relative to control; assay type: functional
How it was run: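 Adult male CD1 mice (30-35 g) given compound in saline ip at 150 µmol/kg, fasted on the day. Citrated portal vein blood taken at 30, 60 and 120 min. APTT measured in platelet-poor plasma. Expressed as ratio to saline-treated mice, mean ± SEM of three experiments.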

[2] = Anticoagulant activity in human plasma assessed as concentration required to double prothrombin time; assay type: functional
How it was run: (§1)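 Citrated pooled normal human plasma mixed 1:1 with compound in water (final 5 × 10-3 to 0.05 × 10^-3 M) and held 2 min at 37 °C. APTT: reagent added, 6 min at 37 °C, then 25 mmol/L CaCl2. PT: prewarmed PT reagent. TT: prewarmed thrombin (100 U/mL). Clotting read on a coagulometer, duplicate, three days (n = 6). Doubling concentration taken from linear regression of each concentration-response curve.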

[3] = Anticoagulant activity in human plasma assessed as concentration required to double activated partial prothrombin time; assay type: functional; how it was run: as §1
[4] = Anticoagulant activity in human plasma assessed as concentration required to double thrombin time; assay type: functional; how it was run: as §1
[5] = test system: Blood; experiment: Anticoagulant activity in human whole blood assessed as clotting time at 1.25 x 10^-4M by thromboelastography in presence of intrinsic activators; assay type: functional
How it was run: (§2)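 Citrated whole blood from healthy donors (1:9 citrate), run within 5 h on a ROTEM analyzer. Compound in saline diluted 1:16 into blood to the final concentration stated; saline control. Intrinsic (InTEM) or extrinsic (ExTEM) activator added. Clot monitored at 37 °C in an oscillating cup-and-pin system for up to 60 min, giving R, K, angle and MA.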

[6] = test system: Blood; experiment: Anticoagulant activity in human whole blood assessed as clotting formation time at 1.25 x 10^-4M by thromboelastography in presence of intrinsic activators; assay type: functional; how it was run: as §2
[7] = test system: Blood; experiment: Anticoagulant activity in human whole blood assessed as clotting time at 1.25 x 10^-4M by thromboelastography in presence of extrinsic activators; assay type: functional; how it was run: as §2
[8] = test system: Blood; experiment: Anticoagulant activity in human whole blood assessed as clotting formation time at 1.25 x 10^-4M by thromboelastography in presence of extrinsic activators; assay type: functional; how it was run: as §2
[9] = Antiplatelet activity against collagen ADP-induced human platelet aggregation assessed as closure time at 1.25 x 10^-4M; assay type: functional
How it was run: (§3)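 Compound solution added to citrated human whole blood (125 µL into 1875 µL) to the final concentration stated, then run on a PFA-100 in collagen/ADP and collagen/epinephrine cartridges. Closure time is the time until platelets occlude the membrane aperture, in seconds. Mean ± SEM of three independent experiments.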

[10] = Antiplatelet activity against collagen EPI-induced human platelet aggregation assessed as closure time at 1.25 x 10^-4M; assay type: functional; how it was run: as §3
[11] = biological target: Coagulation factor X (Homo sapiens) (UniProt P00742); experiment: Inhibition of human factor 10a assessed as 25 x 10^-6M chromogenic TH substrate hydrolysis at 2 x 10^-3M
Sequence of Coagulation factor X (Homo sapiens) (P00742 41-179 limits assumed): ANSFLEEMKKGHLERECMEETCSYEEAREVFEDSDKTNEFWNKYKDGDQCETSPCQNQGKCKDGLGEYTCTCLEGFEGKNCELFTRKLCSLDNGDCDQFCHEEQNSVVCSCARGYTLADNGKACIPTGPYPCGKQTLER
Sequence of Coagulation factor X (Homo sapiens) (P00742 235-488 limits assumed): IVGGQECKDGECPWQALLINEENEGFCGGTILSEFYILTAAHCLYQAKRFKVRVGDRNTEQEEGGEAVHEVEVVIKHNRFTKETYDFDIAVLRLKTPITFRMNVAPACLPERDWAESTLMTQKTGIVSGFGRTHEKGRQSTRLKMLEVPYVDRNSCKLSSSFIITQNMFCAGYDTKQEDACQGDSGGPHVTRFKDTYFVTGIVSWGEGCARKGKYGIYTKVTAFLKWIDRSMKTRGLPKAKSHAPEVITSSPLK
How it was run: (§4)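 Direct FXa test, with buffer in place of ATIII: compound in water in 50 mM Tris/HCl pH 8.3, 227 mM NaCl, 0.1% BSA, 10 min at 37 °C. Human FXa (0.5 U/mL final) added for 10 min, then CBS 31.39 (25 or 125 × 10^-6 M). Read at 405 nm every 12 s for 20 min. Percent inhibition from initial slope against water control, Michaelis-Menten fit.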

[12] = biological target: Coagulation factor X (Homo sapiens) (UniProt P00742); experiment: Inhibition of human factor 10a assessed as 25 x 10^-6M chromogenic TH substrate hydrolysis at 1 x 10^-3M; how it was run: as §4
[13] = biological target: Coagulation factor X (Homo sapiens) (UniProt P00742); experiment: Inhibition of human factor 10a assessed as 25 x 10^-6M chromogenic TH substrate hydrolysis at 0.5 x 10^-3M; how it was run: as §4
[14] = biological target: Coagulation factor X (Homo sapiens) (UniProt P00742); experiment: Inhibition of human factor 10a assessed as 125 x 10^-6M chromogenic TH substrate hydrolysis at 2 x 10^-3M; how it was run: as §4
[15] = biological target: Coagulation factor X (Homo sapiens) (UniProt P00742); experiment: Inhibition of human factor 10a assessed as 125 x 10^-6M chromogenic TH substrate hydrolysis at 1 x 10^-3M; how it was run: as §4
[16] = biological target: Coagulation factor X (Homo sapiens) (UniProt P00742); experiment: Inhibition of human factor 10a assessed as 125 x 10^-6M chromogenic TH substrate hydrolysis at 0.5 x 10^-3M; how it was run: as §4
[17] = biological target: T1, Coagulation factor X/antithrombin III (Homo sapiens) (UniProt P01008+P00742); experiment: Inhibition of human antithrombin 3/factor 10a assessed as 25 x 10^-6M CBS31.39 substrate hydrolysis at 2 x 10^-3M; assay type: protein-complex assay
[18] = biological target: T1, Coagulation factor X/antithrombin III (Homo sapiens); experiment: Inhibition of human antithrombin 3/factor 10a assessed as 25 x 10^-6M CBS31.39 substrate hydrolysis at 1 x 10^-3M; assay type: protein-complex assay
[19] = biological target: T1, Coagulation factor X/antithrombin III (Homo sapiens); experiment: Inhibition of human antithrombin 3/factor 10a assessed as 25 x 10^-6M CBS31.39 substrate hydrolysis at 0.5 x 10^-3M; assay type: protein-complex assay
[20] = biological target: T1, Coagulation factor X/antithrombin III (Homo sapiens); experiment: Inhibition of human antithrombin 3/factor 10a assessed as 125 x 10^-6M CBS31.39 substrate hydrolysis at 2 x 10^-3M; assay type: protein-complex assay
[21] = biological target: T1, Coagulation factor X/antithrombin III (Homo sapiens); experiment: Inhibition of human antithrombin 3/factor 10a assessed as 125 x 10^-6M CBS31.39 substrate hydrolysis at 1 x 10^-3M; assay type: protein-complex assay
[22] = biological target: T1, Coagulation factor X/antithrombin III (Homo sapiens); experiment: Inhibition of human antithrombin 3/factor 10a assessed as 125 x 10^-6M CBS31.39 substrate hydrolysis at 0.5 x 10^-3M; assay type: protein-complex assay
[23] = biological target: Prothrombin (Homo sapiens) (UniProt P00734); experiment: Inhibition of human thrombin
How it was run: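 Direct thrombin assay without ATIII: compound in water in 50 mM Tris/HCl pH 8.3, 227 mM NaCl, 0.1% BSA, 10 min at 37 °C. Human thrombin (0.06 U/mL final) added for 10 min, then Chromozym TH (178 × 10^-6 M). Read at 405 nm every 12 s for 20 min. Percent inhibition from initial slope against water control. Duplicates on ≥3 days.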

[24] = Stability of the compound in human plasma assessed as compound remaining after 3 hrs; assay type: ADME, cell-free; settings: read-out: Activity
How it was run: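 Compound at 25 µM final in human plasma diluted 1:1 with PBS pH 7.4, shaken at 37 °C for 180 min. Time-zero and 180-min samples quenched with TBA buffer and cold acetonitrile, then centrifuged. Supernatant dried, redissolved and analysed by HPLC. Three independent samples per time point.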

[25] = test system: Mus musculus; experiment: Hepatotoxicity in mouse liver assessed as change in plasma GOT/GPT level at 150 umol/kg, ip; assay type: toxicity, organism-based; settings: in vivo
How it was run: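 Male CD1 mice (30-35 g), compound in saline ip at 150 µmol/kg. Portal vein citrated blood taken at 30, 60 and 120 min. GOT and GPT (U/L) measured in platelet-poor plasma on an automated chemistry analyzer. Four independent experiments, mean ± SEM.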

[26] = test system: Blood; experiment: Anticoagulant activity in human whole blood assessed as alpha angle at 1.25 x 10^-4M by thromboelastography in presence of intrinsic activators; assay type: functional; how it was run: as §2
[27] = test system: Blood; experiment: Anticoagulant activity in human whole blood assessed as alpha angle at 1.25 x 10^-4M by thromboelastography in presence of extrinsic activators; assay type: functional; how it was run: as §2
[28] = test system: Blood; experiment: Anticoagulant activity in human whole blood assessed as maximum amplitude at 1.25 x 10^-4M by thromboelastography in presence of intrinsic activators; assay type: functional; how it was run: as §2
[29] = test system: Blood; experiment: Anticoagulant activity in human whole blood assessed as maximum amplitude at 1.25 x 10^-4M by thromboelastography in presence of extrinsic activators; assay type: functional; how it was run: as §2

inhibition [11]: 40%
inhibition [12]: 30.9%
inhibition [13]: inactive
inhibition [14]: 42.7%
inhibition [15]: 32%
inhibition [16]: 22.4%
inhibition [17]: 31.4%
inhibition [18]: 30.5%
inhibition [19]: 29.3%
inhibition [20]: 33.1%
inhibition [21]: 20.7%
inhibition [22]: inactive
inhibition [23]: inactive
remaining at 3 h [24]: 95%
SMILES: C[C@H]1O[C@@H](OC[C@@H]2O[C@H](Oc3c(-c4ccc(OS(=O)(=O)O)c(OS(=O)(=O)O)c4)oc4cc(OS(=O)(=O)O)cc(OS(=O)(=O)O)c4c3=O)[C@@H](OS(=O)(=O)O)[C@H](OS(=O)(=O)O)[C@H]2OS(=O)(=O)O)[C@@H](OS(=O)(=O)O)[C@@H](OS(=O)(=O)O)[C@@H]1OS(=O)(=O)O
fold change (FC) [1]: 1.5
2PT [2]: 649 µM
2aPTT [3]: 66 µM
Activity [4]: 877 µM
Time [5]: 261 s
Time [6]: 176 s
Time [7]: 120 s
Time [8]: 257 s
Time [9]: 189 s
Time [10]: 244 s
Activity [25]: Non-toxic
Activity [26]: 61 degree
Activity [27]: 51 degree
Activity [28]: 48 mm
Activity [29]: 46 mm
